We go through 3 molecules from ChEMBL document CHEMBL3045357, “DNA adducts as biomarkers for oxidative and genotoxic stress from pesticides in crop plants” (J Agric Food Chem, 2008).

Holding throughout (format): organism-based
Common to all, as to details: in vivo, other, 336 h

The subject of series [1] is Glycine max. Kind of series: Genotoxicity in Glycine max (soybean) exposed to compound through spray 4 times over 2 weeks assessed as relative adduct level A3 measured per 10^9 nucleotides using HX-dG internal standard using [32P]labeling based autoradiography relative to untreated control. The method in brief: (§1)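 Plants (2–6 weeks grown), groups of 2–4, sprayed 4 times over 2 weeks with formulations diluted per label (chlorothalonil 1:256, carbaryl 1:64 in water); controls water-sprayed. DNA from 1 g leaf via DNeasy Maxi kit. 10 µg DNA digested with micrococcal nuclease/spleen phosphodiesterase (4 h, 37 °C), NP1-enriched (45 min, 37 °C), labelled with [γ-32P]ATP/T4 kinase (45 min, 37 °C).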

Series [2] has as its system Glycine max. Kind of series: Genotoxicity in Glycine max (soybean) exposed to compound through spray 4 times over 2 weeks assessed as relative adduct level A3 measured per 10^9 nucleotides using [32P]labeling based autoradiography relative to untreated control. The procedure, abridged:
as §1

Series [3] concerns Glycine max. Kind of series: Genotoxicity in Glycine max (soybean) exposed to compound through spray 4 times over 2 weeks assessed as relative adduct level A2 measured per 10^9 nucleotides using [32P]labeling based autoradiography relative to untreated control. The method in brief: as §1
In series [4] the test system is Glycine max. Put plainly: Genotoxicity in Glycine max (soybean) exposed to compound through spray 4 times over 2 weeks assessed as relative adduct level A1 measured per 10^9 nucleotides using [32P]labeling based autoradiography relative to untreated control. The method in brief:
as §1

Series [5] has as its system Glycine max. Kind of series: Genotoxicity in Glycine max (soybean) exposed to compound through spray 4 times over 2 weeks assessed as HNE-dG adducts using [32P]labeling based autoradiography (reference value: 34 cpm). The procedure, abridged:
as §1

The subject of series [6] is Glycine max. Kind of series: Genotoxicity in Glycine max (soybean) exposed to compound through spray 4 times over 2 weeks assessed as relative adduct level A2 measured per 10^9 nucleotides using HX-dG internal standard using [32P]labeling based autoradiography relative to untreated control. The procedure, abridged:
as §1

Series [7] concerns Glycine max. Put plainly: Genotoxicity in Glycine max (soybean) exposed to compound through spray 4 times over 2 weeks assessed as relative adduct level A1 measured per 10^9 nucleotides using HX-dG internal standard using [32P]labeling based autoradiography relative to untreated control. The procedure, abridged: as §1
The subject of series [8] is Glycine max. Kind of series: Genotoxicity in Glycine max (soybean) exposed to compound through spray 4 times over 2 weeks assessed as HX-dG adducts using [32P]labeling based autoradiography. The procedure, abridged: as §1
Series [9] deals with Glycine max. Kind of series: Genotoxicity in Glycine max (soybean) exposed to compound through spray 4 times over 2 weeks assessed as HNE-dG adducts measured per 10^9 nucleotides using [32P]labeling based autoradiography (reference value: 2 no unit). The procedure, abridged: as §1
In series [10] the test system is Glycine max. Kind of series: Genotoxicity in Glycine max (soybean) exposed to compound through spray 4 times over 2 weeks assessed as HX-dG adducts measured per 10^9 nucleotides using [32P]labeling based autoradiography. The method in brief:
as §1

In series [11] the test system is Glycine max. Put plainly: Genotoxicity in Glycine max (soybean) exposed to compound through spray 4 times over 2 weeks assessed as relative adduct level A5 measured per 10^9 nucleotides using HX-dG internal standard using [32P]labeling based autoradiography relative to untreated control. The procedure, abridged:
as §1

Series [12] relates to Glycine max. Kind of series: Genotoxicity in Glycine max (soybean) exposed to compound through spray 4 times over 2 weeks assessed as relative adduct level A4 measured per 10^9 nucleotides using HX-dG internal standard using [32P]labeling based autoradiography relative to untreated control. The method in brief:
as §1

Series [13] has as its system Glycine max. Put plainly: Genotoxicity in Glycine max (soybean) exposed to compound through spray 4 times over 2 weeks assessed as relative adduct level A5 measured per 10^9 nucleotides using [32P]labeling based autoradiography relative to untreated control. The procedure, abridged:
as §1

The test system of series [14] is Glycine max. Put plainly: Genotoxicity in Glycine max (soybean) exposed to compound through spray 4 times over 2 weeks assessed as relative adduct level A4 measured per 10^9 nucleotides using [32P]labeling based autoradiography relative to untreated control. The method in brief: as §1
Series [15] concerns Glycine max. Kind of series: Genotoxicity in Glycine max (soybean) exposed to compound through spray 4 times over 2 weeks assessed as relative adduct level A6 measured per 10^9 nucleotides using HX-dG internal standard using [32P]labeling based autoradiography relative to untreated control. The method in brief:
as §1

In series [16] the test system is Glycine max. Put plainly: Genotoxicity in Glycine max (soybean) exposed to compound through spray 4 times over 2 weeks assessed as relative adduct level A6 measured per 10^9 nucleotides using [32P]labeling based autoradiography relative to untreated control. The method in brief:
as §1

Consider `CC(C)[C@H](C(=O)O[C@H](C#N)c1cccc(Oc2ccccc2)c1)c1ccc(Cl)cc1`, for which the Activity turned out to be 7857 cpm with Glycine max [1]; 154 in the series on Glycine max [2]; 49 in the series with Glycine max [3]; 26 in the series on Glycine max [4]; 3062 cpm with Glycine max [5]; 2477 cpm in the series on Glycine max [6]. The Activity in the series on Glycine max [7] is listed as 1344 cpm; in the series with Glycine max [8], 8264 cpm; in the series with Glycine max [9], 60; with Glycine max [10], 215.
Take `CNC(=O)Oc1cccc2ccccc12` [CARBARIL]: the Activity is reported as 2767 cpm in the series on Glycine max [11]; 773 cpm in the series on Glycine max [12]; 809 cpm with Glycine max [1]; 54 with Glycine max [13]; 15 in the series with Glycine max [14]; 16 in the series with Glycine max [2]. The Activity is given as 11 in the series with Glycine max [3]; 11 with Glycine max [4]; 2956 cpm with Glycine max [5]; 571 cpm with Glycine max [6]; 569 cpm with Glycine max [7]; 6310 cpm with Glycine max [8]. Moreover, the Activity with Glycine max [9] was determined as 58; with Glycine max [10] it was 164.
In the case of `CCOP(=S)(OCC)Oc1cc(C)nc(C(C)C)n1` [DIMPYLATE], the Activity is recorded as 1396 cpm in the series on Glycine max [15]; 341 cpm in the series with Glycine max [11]; 927 cpm in the series on Glycine max [12]; 1377 cpm with Glycine max [1]; 27 in the series on Glycine max [16]; 7 in the series on Glycine max [13]. In addition, the Activity stood at 18 in the series with Glycine max [14]; 27 in the series with Glycine max [2]; 49 with Glycine max [3]; 1 in the series on Glycine max [4]; 1679 cpm in the series on Glycine max [5]; 2483 cpm in the series on Glycine max [6]. In addition, the Activity in the series on Glycine max [7] worked out at 46 cpm; in the series on Glycine max [8], 1823 cpm; in the series on Glycine max [9], 33; in the series on Glycine max [10], 47.
